Assays:
[1] = test system: HT-29 (colon adenocarcinoma), MCF-7 (breast cancer), and MDA-MB-435 (melanoma); assay: In vivo hollow fiber assay; parameters: species or system human; conditions: highest dose used 20 mg/kg; ip
Method in brief: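 Hollow fibers carried HT-29, MCF-7 and MDA-MB-435 cells. Test compounds and the paclitaxel positive control were dosed ip across 1–20 mg/kg.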

[2] = test system: HT-29 human colon cancer cells; assay: Cytotoxicity assay; type: cell-based; conditions: three days incubation, SRB
Method in brief: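 HT-29 cells were trypsinized and seeded, then treated with test compound in DMSO at serial dilutions, with DMSO as negative control and paclitaxel as positive control, for three days at 37 °C, 5% CO2. Cells were fixed for 30 min at room temperature, washed, dried overnight and stained with SRB. Dye was solubilized in tris-base buffer and read at 515 nm. ED50 came from nonlinear regression, triplicates, two independent experiments.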

p65 subunit of NF-κB = p65 subunit of NF-κB (Homo sapiens, UniProt Q04206); assay: Enzyme-based ELISA NF-κB p65 inhibition assay; conditions: read-out: NF-κB p65 inhibition IC50, HeLa cell nuclear extracts
Sequence of p65 subunit of NF-κB (Q04206 whole entry): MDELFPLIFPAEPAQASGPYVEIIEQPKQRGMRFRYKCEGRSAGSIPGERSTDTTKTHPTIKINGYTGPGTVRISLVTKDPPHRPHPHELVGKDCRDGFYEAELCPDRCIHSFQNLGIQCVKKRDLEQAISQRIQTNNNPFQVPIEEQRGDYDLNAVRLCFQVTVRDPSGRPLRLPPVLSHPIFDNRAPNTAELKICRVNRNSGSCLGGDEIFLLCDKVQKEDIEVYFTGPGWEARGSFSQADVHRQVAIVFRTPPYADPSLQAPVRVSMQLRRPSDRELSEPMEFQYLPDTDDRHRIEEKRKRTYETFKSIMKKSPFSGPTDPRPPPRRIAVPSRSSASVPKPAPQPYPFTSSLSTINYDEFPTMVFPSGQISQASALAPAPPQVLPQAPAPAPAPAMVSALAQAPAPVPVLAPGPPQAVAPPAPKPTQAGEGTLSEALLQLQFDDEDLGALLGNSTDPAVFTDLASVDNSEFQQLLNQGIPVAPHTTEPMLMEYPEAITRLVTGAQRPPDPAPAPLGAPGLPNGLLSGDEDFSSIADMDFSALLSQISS

Compound | activity in in vivo hollow fiber assay [1] | cytotoxicity ED50 towards HT-29 cells [2] | IC50 (p65 subunit of NF-κB)
COc1c(OC(C)=O)cc2oc3cc(OC(C)=O)c(CC=C(C)C)c(O)c3c(=O)c2c1CC=C(C)C [Compound 8, 3,6-di-O-acetyl-α-mangostin] | inactive | – | –
1,3,7-trihydroxy-2,4-diisoprenylxanthone [Compound 5] | – | >10000 nM | 2900 nM

Source: publication PMC3103643 (Journal of natural products, 2011)
